Test results published in ChEMBL document CHEMBL2346607, “Borrelidin analogues with antimalarial activity: design, synthesis and biological evaluation against Plasmodium falciparum parasites” (Bioorg Med Chem Lett, 2013).
≈ marks a conversion by molar mass, not a printed value.

What was measured:
[1] = Selectivity index, ratio of IC50 for human […] cells to IC50 for Plasmodium falciparum FCR-3; format: toxicity, cell-based; conditions: […] cells (cytotoxicity) versus Plasmodium falciparum FCR-3, read-out: Ratio IC50
How it was run: (§1)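 SI is the MRC-5 cytotoxicity IC50 (ng/mL) divided by the antimalarial IC50 (ng/mL) against the FCR3 or K1 strain. Both IC50s come from the same in vitro test series.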

[2] = Selectivity index, ratio of IC50 for human […] cells to IC50 for Plasmodium falciparum K1; format: toxicity, cell-based; conditions: MCR5 cells (cytotoxicity) versus Plasmodium falciparum K1, read-out: Ratio IC50; how it was run: as §1
[3] = Cytotoxicity against human […] cells after 7 days by MTT assay; format: cell-based; conditions: 168 h
How it was run: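 Cytotoxicity was tested on MRC-5, a human diploid embryonic cell line. The value is reported as an IC50 in ng/mL.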

[4] = test system: Plasmodium falciparum; test: Antimalarial activity against Plasmodium falciparum FCR-3 infected in human erythrocytes after 72 hrs by lactate dehydrogenase assay; format: functional, cell-based; conditions: FCR-3/Gambia
How it was run: (§2)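 In vitro assay against the P. falciparum strains K1 (drug-resistant) and FCR3 (drug-sensitive). The value is reported as an IC50 in ng/mL.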

[5] = test system: Plasmodium falciparum; test: Antimalarial activity against Plasmodium falciparum K1 infected in human erythrocytes after 72 hrs by lactate dehydrogenase assay; format: functional, organism-based; conditions: K1, 72 h; how it was run: as §2

Row | Structure (SMILES) | selectivity ratio [1] | selectivity ratio [2] | IC50 [3] | IC50 [4] | IC50 [5]
1 | C[C@@H]1C[C@H](C)C[C@H](C)[C@@H](O)CC(=O)O[C@H]([C@@H]2CCC[C@H]2C(=O)OCc2cn(C34CC5CC(CC(C5)C3)C4)nn2)C/C=C/C=C(/C#N)[C@H](O)[C@@H](C)C1 | 16 | 39 | 2.7 µg/mL (≈ 3.83 µM) | 168 ng/mL (≈ 0.238 µM) | 70 ng/mL (≈ 0.0993 µM)
2 | C[C@@H]1C[C@H](C)C[C@H](C)[C@@H](O)CC(=O)O[C@H]([C@@H]2CCC[C@H]2C(=O)Sc2ccccc2)C/C=C/C=C(/C#N)[C@H](O)[C@@H](C)C1 | 6 | 9 | 0.98 µg/mL (≈ 1.68 µM) | 160 ng/mL (≈ 0.275 µM) | 107 ng/mL (≈ 0.184 µM)
3 | C[C@@H]1C[C@H](C)C[C@H](C)[C@@H](O)CC(=O)O[C@H]([C@@H]2CCC[C@H]2C(=O)OCc2cn(CSc3ccccc3)nn2)C/C=C/C=C(/C#N)[C@H](O)[C@@H](C)C1 | 19800 | 542000 | 16.8 µg/mL (≈ 24.2 µM) | 0.85 ng/mL (≈ 0.00123 µM) | 0.031 ng/mL (≈ 4.47e-05 µM)
4 | C[C@@H]1C[C@H](C)C[C@H](C)[C@@H](O)CC(=O)O[C@H]([C@@H]2CCC[C@H]2C(=O)OCc2cn(-c3ccc(C(=O)O)cc3)nn2)C/C=C/C=C(/C#N)[C@H](O)[C@@H](C)C1 | 209 | 267 | 10.1 µg/mL (≈ 14.6 µM) | 48.5 ng/mL (≈ 0.0702 µM) | 37.8 ng/mL (≈ 0.0547 µM)
5 | C[C@@H]1C[C@H](C)C[C@H](C)[C@@H](O)CC(=O)O[C@H]([C@@H]2CCC[C@H]2C(=O)OCc2cn(-c3cccnc3)nn2)C/C=C/C=C(/C#N)[C@H](O)[C@@H](C)C1 | 86 | 143 | 0.41 µg/mL (≈ 0.633 µM) | 4.8 ng/mL (≈ 0.00741 µM) | 2.9 ng/mL (≈ 0.00448 µM)
6 | C[C@@H]1C[C@H](C)C[C@H](C)[C@@H](O)CC(=O)O[C@H]([C@@H]2CCC[C@H]2C(=O)OCc2cn(-c3cnc4ccccc4c3)nn2)C/C=C/C=C(/C#N)[C@H](O)[C@@H](C)C1 | 13400 | 15600 | 1.05 µg/mL (≈ 1.5 µM) | 0.079 ng/mL (≈ 0.000113 µM) | 0.067 ng/mL (≈ 9.6e-05 µM)
7 | C#CCOC(=O)[C@@H]1CCC[C@H]1[C@@H]1C/C=C/C=C(/C#N)[C@H](O)[C@@H](C)C[C@H](C)C[C@H](C)C[C@H](C)[C@@H](O)CC(=O)O1 | 240 | 462 | 1.2 µg/mL (≈ 2.27 µM) | 5 ng/mL (≈ 0.00948 µM) | 2.6 ng/mL (≈ 0.00493 µM)
8 | C[C@@H]1C[C@H](C)C[C@H](C)[C@@H](O)CC(=O)O[C@H]([C@@H]2CCC[C@H]2C(=O)OCCN(C)C)C/C=C/C=C(/C#N)[C@H](O)[C@@H](C)C1 | 750 | 581 | 0.18 µg/mL (≈ 0.321 µM) | 0.24 ng/mL (≈ 0.000428 µM) | 0.31 ng/mL (≈ 0.000553 µM)
9 | C[C@@H]1C[C@H](C)C[C@H](C)[C@@H](O)CC(=O)O[C@H]([C@@H]2CCC[C@H]2C(=O)OCCN2CCOCC2)C/C=C/C=C(/C#N)[C@H](O)[C@@H](C)C1 | 604 | 419 | 0.26 µg/mL (≈ 0.431 µM) | 0.43 ng/mL (≈ 0.000713 µM) | 0.62 ng/mL (≈ 0.00103 µM)
10 | C[C@@H]1C[C@H](C)C[C@H](C)[C@@H](O)CC(=O)O[C@H]([C@@H]2CCC[C@H]2C(=O)NCC(=O)O)C/C=C/C=C(/C#N)[C@H](O)[C@@H](C)C1 | 1900 | 2850 | 58.9 µg/mL (≈ 108 µM) | 31 ng/mL (≈ 0.0567 µM) | 21 ng/mL (≈ 0.0384 µM)
11 | C[C@@H]1C[C@H](C)C[C@H](C)[C@@H](O)CC(=O)O[C@H]([C@@H]2CCC[C@H]2C(=O)N[C@@H](C)C(=O)O)C/C=C/C=C(/C#N)[C@H](O)[C@@H](C)C1 | 4190 |  |  | 13 ng/mL (≈ 0.0232 µM) | 
12 | C[C@@H]1C[C@H](C)C[C@H](C)[C@@H](O)CC(=O)O[C@H]([C@@H]2CCC[C@H]2C(=O)N[C@@H](CO)C(=O)O)C/C=C/C=C(/C#N)[C@H](O)[C@@H](C)C1 | > 500 | > 714 | > 1000 µg/mL | 200 ng/mL (≈ 0.347 µM) | 140 ng/mL (≈ 0.243 µM)
13 | C[C@@H]1C[C@H](C)C[C@H](C)[C@@H](O)CC(=O)O[C@H]([C@@H]2CCC[C@H]2C(=O)N[C@@H](CC(N)=O)C(=O)O)C/C=C/C=C(/C#N)[C@H](O)[C@@H](C)C1 | > 124 | > 172 | > 1000 µg/mL | 810 ng/mL (≈ 1.34 µM) | 580 ng/mL (≈ 0.961 µM)
14 | CC[C@H](C)[C@H](NC(=O)[C@@H]1CCC[C@H]1[C@@H]1C/C=C/C=C(/C#N)[C@H](O)[C@@H](C)C[C@H](C)C[C@H](C)C[C@H](C)[C@@H](O)CC(=O)O1)C(=O)O | 5330 | 3200 | 64 µg/mL (≈ 106 µM) | 12 ng/mL (≈ 0.0199 µM) | 18 ng/mL (≈ 0.0299 µM)
15 | C[C@@H]1C[C@H](C)C[C@H](C)[C@@H](O)CC(=O)O[C@H]([C@@H]2CCC[C@H]2C(=O)N[C@@H](Cc2ccc(O)cc2)C(=O)O)C/C=C/C=C(/C#N)[C@H](O)[C@@H](C)C1 | 197 | 206 | 33.4 µg/mL (≈ 51.2 µM) | 170 ng/mL (≈ 0.26 µM) | 163 ng/mL (≈ 0.25 µM)
16 | CCSC(=O)[C@@H]1CCC[C@H]1[C@@H]1C/C=C/C=C(/C#N)[C@H](O)[C@@H](C)C[C@H](C)C[C@H](C)C[C@H](C)[C@@H](O)CC(=O)O1 | 1340 | 1570 | 12.7 µg/mL (≈ 23.8 µM) | 10 ng/mL (≈ 0.0187 µM) | 8 ng/mL (≈ 0.015 µM)
17 | CCCSC(=O)[C@@H]1CCC[C@H]1[C@@H]1C/C=C/C=C(/C#N)[C@H](O)[C@@H](C)C[C@H](C)C[C@H](C)C[C@H](C)[C@@H](O)CC(=O)O1 | 12 | 20 | 3.4 µg/mL (≈ 6.21 µM) | 280 ng/mL (≈ 0.511 µM) | 167 ng/mL (≈ 0.305 µM)
18 | CC(C)SC(=O)[C@@H]1CCC[C@H]1[C@@H]1C/C=C/C=C(/C#N)[C@H](O)[C@@H](C)C[C@H](C)C[C@H](C)C[C@H](C)[C@@H](O)CC(=O)O1 | 142 | 172 | 10.2 µg/mL (≈ 18.6 µM) | 72 ng/mL (≈ 0.131 µM) | 59 ng/mL (≈ 0.108 µM)
19 | CCCCSC(=O)[C@@H]1CCC[C@H]1[C@@H]1C/C=C/C=C(/C#N)[C@H](O)[C@@H](C)C[C@H](C)C[C@H](C)C[C@H](C)[C@@H](O)CC(=O)O1 | 12 | 12 | 2 µg/mL (≈ 3.56 µM) | 170 ng/mL (≈ 0.303 µM) | 163 ng/mL (≈ 0.29 µM)
20 | CC(=O)O[C@H]1CC(=O)O[C@H]([C@@H]2CCC[C@H]2C(=O)O)C/C=C/C=C(/C#N)[C@H](OC(C)=O)[C@@H](C)C[C@H](C)C[C@H](C)C[C@@H]1C | 464 | 522 | 55.7 µg/mL (≈ 97.1 µM) | 120 ng/mL (≈ 0.209 µM) | 107 ng/mL (≈ 0.186 µM)
21 | COC(=O)[C@@H]1CCC[C@H]1[C@@H]1C/C=C/C=C(/C#N)[C@H](O)[C@@H](C)C[C@H](C)C[C@H](C)C[C@H](C)[C@@H](O)CC(=O)O1 | 1460 | 1460 | 14.6 µg/mL (≈ 29 µM) | 10 ng/mL (≈ 0.0199 µM) | 10 ng/mL (≈ 0.0199 µM)
22 | C[C@@H]1C[C@H](C)C[C@H](C)[C@@H](O)CC(=O)O[C@H]([C@@H]2CCC[C@H]2C(=O)O)CCCCC(C#N)[C@H](O)[C@@H](C)C1 (stereo not given in full) | 102 | 102 |  | 130 ng/mL (≈ 0.263 µM) | 130 ng/mL (≈ 0.263 µM)
23 | CCOC(=O)[C@@H]1CCC[C@H]1[C@@H]1C/C=C/C=C(/C#N)[C@H](O)[C@@H](C)C[C@H](C)C[C@H](C)C[C@H](C)[C@@H](O)CC(=O)O1 | 939 | 323 | 21.9 µg/mL (≈ 42.3 µM) | 23.3 ng/mL (≈ 0.045 µM) | 67.8 ng/mL (≈ 0.131 µM)
24 | CCCOC(=O)[C@@H]1CCC[C@H]1[C@@H]1C/C=C/C=C(/C#N)[C@H](O)[C@@H](C)C[C@H](C)C[C@H](C)C[C@H](C)[C@@H](O)CC(=O)O1 | 232 | 202 | 18.2 µg/mL (≈ 34.2 µM) | 78.8 ng/mL (≈ 0.148 µM) | 90.4 ng/mL (≈ 0.17 µM)
25 | C[C@@H]1C[C@H](C)C[C@H](C)[C@@H](O)CC(=O)O[C@H]([C@@H]2CCC[C@H]2C(=O)OCc2ccccc2)C/C=C/C=C(/C#N)[C@H](O)[C@@H](C)C1 | 198 | 165 | 4.05 µg/mL (≈ 6.99 µM) | 20.5 ng/mL (≈ 0.0354 µM) | 24.6 ng/mL (≈ 0.0424 µM)
26 | C=CCOC(=O)[C@@H]1CCC[C@H]1[C@@H]1C/C=C/C=C(/C#N)[C@H](O)[C@@H](C)C[C@H](C)C[C@H](C)C[C@H](C)[C@@H](O)CC(=O)O1 | 118 | 59.6 | 4.63 µg/mL (≈ 8.74 µM) | 39.2 ng/mL (≈ 0.074 µM) | 77.7 ng/mL (≈ 0.147 µM)
27 | C[C@@H]1CC[C@H]2[C@@H](C)C(=O)O[C@@H]3O[C@@]4(C)CC[C@@H]1[C@]32OO4 [ARTEMISININ] | 7530 | 7530 | 45.2 µg/mL (≈ 160 µM) |  | 
28 | C[C@@H]1C[C@H](C)C[C@H](C)[C@@H](O)CC(=O)O[C@H]([C@@H]2CCC[C@H]2C(=O)O)C/C=C/C=C(/C#N)[C@H](O)[C@@H](C)C1 [BORRELIDIN] | 228 | 216 | 0.201 µg/mL (≈ 0.41 µM) | 0.88 ng/mL (≈ 0.0018 µM) | 0.93 ng/mL (≈ 0.0019 µM)
29 | CCN(CC)CCCC(C)Nc1ccnc2cc(Cl)ccc12 (stereo not given) [CHLOROQUINE] |  |  | 18.6 µg/mL (≈ 58.1 µM) |  | 
